Source: PubChem
ASAP1 inh – blocks human ASAP1-stimulated Arf1 GTP hydrolysis; Q9ULH1; GDP FP detection; inhibition, % at 16.5 µM; 360,000 compounds, 0.19% hits; AID 624377; in the data active = inhibition above about 25%
ARFGAP1 inh – inhibits rat ARF GTPase activating protein 1; inhibition, % at 16.5 µM; Arfgap1-stimulated ARF1 GTP hydrolysis, GDP FP detection; 360,000 compounds, 0.26% hits; Q62848;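 active = inhibition above a per-plate limit, mean inhibition of low control wells plus 3 SD, cut at about 25% in these data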
Target sequence (Q62848 1-136 limits assumed): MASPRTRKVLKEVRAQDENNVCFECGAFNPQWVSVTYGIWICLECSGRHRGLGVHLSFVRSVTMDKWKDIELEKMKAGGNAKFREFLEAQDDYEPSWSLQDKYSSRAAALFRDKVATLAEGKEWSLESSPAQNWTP
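System: truncated rat Arfgap1 GAP domain / Benchmarks: high control wells lacking Arfgap1, low control full reaction with DMSO / Times: compound-enzyme preincubation 20 min, reaction 120 min, detection 60 min, 25 °C / Repeats: one replicate per compound / Also added: human ARF1(Δ1-17)-GTP substrate / Measured by: Tracer-displacement fluorescence polarization with EDTA stop, 620/688 nm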
Tn6 DDE FP – DD(E)-Tn6 binding inhibition, primary FP screen; P02675; Fibrin DD(E) TRITC-Tn6 fluorescence polarization displacement; inhibition, % at 8.3 µM; 370,000 compounds, 0.21% hits; AID 720509;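 active = inhibition above a per-campaign cutoff: mean of compounds within control limits plus 3 SD, cut at about 15% in these data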
DDE Tn7 FP inh – inhibitors of Tn7 peptide binding to human fibrin DD(E). 370,000 compounds, 0.13% hits. FP displacement of FITC-Tn7 peptide from fibrin DD(E); 0% = median of compound wells per plate. AID 720508. inhibition, % at 8.3 µM;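 active = inhibition above the mean of compounds falling within the control limits plus 3 SD of them, cut at about 14% in these data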
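Measure: % inhibition scaled between sample-field median and high-control FP; Test system: human fibrin DD(E); Quantity: 2 µM final DD(E) protein; Doses: one dose, 8.3 µM nominal; Schedule: compound with protein 10 min, then 3 h after probe, room temperature; Detection: fluorescence polarization; Medium: Tris buffer with calcium and detergent, pH 7.8.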
ARFGAP1 confirm – confirmation of rat ARFGAP1 inhibitors | 890 compounds, 30% hits | ARFGAP1-stimulated ARF1 GTP hydrolysis, GDP tracer FP | inhibition, % at 16.5 µM | shares compounds with ARFGAP1 inh;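 active = average inhibition over triplicates above the hit cutoff set in the earlier primary screen, cut at about 25% in these data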
Target sequence (Q62848 whole entry, looked up): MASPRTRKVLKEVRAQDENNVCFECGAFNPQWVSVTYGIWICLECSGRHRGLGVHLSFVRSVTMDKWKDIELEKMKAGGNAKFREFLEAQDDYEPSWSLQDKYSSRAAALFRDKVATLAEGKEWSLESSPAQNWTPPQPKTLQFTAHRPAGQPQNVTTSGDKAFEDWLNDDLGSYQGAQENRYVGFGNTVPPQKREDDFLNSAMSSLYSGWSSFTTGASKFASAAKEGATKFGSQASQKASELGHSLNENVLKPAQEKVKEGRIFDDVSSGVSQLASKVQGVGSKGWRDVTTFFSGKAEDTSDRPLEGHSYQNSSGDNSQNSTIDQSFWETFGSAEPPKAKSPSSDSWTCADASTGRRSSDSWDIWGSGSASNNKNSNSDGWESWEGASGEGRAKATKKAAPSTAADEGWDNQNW
DDE Tn7 confirm – DD(E)-Tn7 binding inhibition, FP confirmation; shares compounds with DDE Tn7 FP inh; FP displacement of TRITC-Tn7 peptide from DD(E); 0% set at plate's compound-well median; inhibition, % at 8.3 µM; 460 compounds, 5% hits;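 active = inhibition above the campaign cutoff, the mean of compounds within control limits plus 3 SD, cut at about 14% in these data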;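 also: displacers lower polarization since freed probe rises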
DDE Tn7 FP ctr – DD(E)-Tn7 binding inhibition, counter-screen; shares compounds with DDE Tn7 FP inh; 460 compounds, 3% hits; AID 720633; inhibition, % at 8.3 µM; fibrin DD(E), TRITC-Tn7 probe displacement, fluorescence polarization;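 active = inhibition above the cutoff, the mean of compounds lying between the control bounds plus 3 SD of those compounds, cut at about 17% in these data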
Each line names hits and unclear results; the compound was inactive in the other large screens (follow-up assays come after a bar, where shown); ! = not confirmed by another sample. Hits are enriched below; roughly 0.74% of the tested compounds scored in any of these assays.

COC(=O)[C@]12C[C@H](CC(=O)N3CCOCC3)C(=O)N(Cc3ccc4c(c3)OCO4)C1=C[C@H](C(C)(C)C)O[C@@H]2C	none
Cc1ccc2nc(CN(C)C(=O)[C@H](CCc3ccccc3)NC(=O)[C@H]3O[C@@H](n4cnc5c(N)ncnc54)[C@H](O)[C@@H]3O)[nH]c2c1	none
O=C(COC(=O)c1ccc(Cl)cc1)NCC1CCCCC1	DDE Tn7 FP inh 15 | DDE Tn7 confirm inactive | DDE Tn7 FP ctr inactive
COC(=O)[C@@H](N[C@H](/C=C/c1ccccc1)[C@@H](O)Cc1ccccc1)C(C)C	none
C=C(C)C1CC=C(C)/C(=N/NC(=O)c2ccc(NC(=O)CC)cc2)C1 (centres undefined)	none
O=C(OCc1cn([C@@H]2CN(C(=O)C3CCCCC3)[C@@H](c3ccccc3)C[C@H]2O)nn1)c1ccccc1	none
O=C(Nc1ccc(-c2nc3ccccc3[nH]2)cc1)c1ccc2c(c1)OCO2	ARFGAP1 inh 25.8 | ARFGAP1 confirm 31.7
CCCCN(C)C(=O)c1cc2cc3ccc(OC)cc3nc2s1	DDE Tn7 FP inh 14.5 | DDE Tn7 confirm inactive | DDE Tn7 FP ctr inactive
O=C(NC1CCCC1)C(c1ccncc1)N(CC1CCCO1)C(=O)Cn1nnc(-c2cccs2)n1 (centres undefined)	none
COc1ccccc1NC(=O)Cc1csc(NC(=S)Nc2ccc(C)cc2)n1	ARFGAP1 inh 27.5 | ARFGAP1 confirm inactive
Cc1ccc(C(C(=O)NCC2CCCO2)N(Cc2ccccc2F)C(=O)Cn2nnc(-c3cccs3)n2)cc1 (centres undefined)	DDE Tn7 FP inh 19 | DDE Tn7 confirm inactive | DDE Tn7 FP ctr inactive
CC(C)[C@H](NC(=O)c1ccc(Cl)c(Cl)c1)C(=O)N1CCC[C@H]1C(=O)NCc1ccccc1	none
CC1=CC(C)(C)NC(=S)N1c1cccc(C)c1	DDE Tn7 FP inh 14.2! | DDE Tn7 confirm inactive | DDE Tn7 FP ctr inactive
COC(=O)c1ccc(Cn2ccc3ccc(-c4ccc5ccn(C(=O)c6ccccc6OC)c5c4)cc32)cc1	none (no result: ASAP1 inh, ARFGAP1 inh)
CN1/C(=C/C2CC(=O)NC2=O)C(C)(C)c2ccccc21 (centres undefined)	ARFGAP1 inh 31 | ARFGAP1 confirm inactive
O=[N+]([O-])c1ccc(C=NNC(=S)Nc2ccc(F)cc2)cc1	none
COC(=O)[C@]12C[C@H](CC(=O)NCc3ccc(C)o3)C(=O)N(Cc3ccc(Cl)cc3Cl)C1=C[C@H](COCc1ccccc1)O[C@@H]2C	none (no result: ASAP1 inh, ARFGAP1 inh)
COc1ccc(-c2cc3ccccc3oc2=O)cc1NC(=O)c1cccnc1	ARFGAP1 inh 34 | ARFGAP1 confirm 34
COC(=O)[C@]12C[C@H](CC(=O)NCC3CCCCC3)C(=O)N(CCC3=CCCCC3)C1=C[C@H](C(C)(C)C)O[C@@H]2C	none
O=C(N/N=C/c1cc(Br)ccc1O)Nc1ccccc1	ARFGAP1 inh 25 | ARFGAP1 confirm inactive
CC1=CC(c2ccc(Cl)cc2)n2nc(NS(=O)(=O)c3ccc(C)cc3)nc2N1 (centres undefined)	DDE Tn7 FP inh 14 | DDE Tn7 confirm inactive | DDE Tn7 FP ctr inactive
NC(=O)C(CCc1nc2ccccc2[nH]1)NS(=O)(=O)c1ccccc1 (centres undefined)	DDE Tn7 FP inh 14.9 | DDE Tn7 confirm inactive | DDE Tn7 FP ctr inactive
O=C(Nc1ccc(CN2CCOCC2)cc1)c1ccc(-c2cccc(Cl)c2)o1	ARFGAP1 inh 32 | ARFGAP1 confirm 27
Cc1ccc(CSc2nnc3ccc(-c4ccncc4)nn23)cc1	DDE Tn7 FP inh 14.4 | DDE Tn7 confirm inactive | DDE Tn7 FP ctr inactive
CN(C)/C=N/c1cc(=O)[nH]c(=O)n1CC1CC1	none
CC(=O)Nc1ccc(Nc2c3c4c(cccc4n(C)c2=O)C(=O)c2ccccc2-3)cc1	DDE Tn7 FP inh 18.6 | DDE Tn7 confirm inactive | DDE Tn7 FP ctr inactive
Cn1c(=O)c(=O)n(C)c2cc(S(=O)(=O)N3CCN(Cc4ccc5c(c4)OCO5)CC3)ccc21	none (no result: ASAP1 inh, ARFGAP1 inh)
CC(=O)Nc1ccc(C)c([N+](=O)[O-])c1	none
O=S1(=O)c2cc(Cl)ccc2N2CCC[C@@H]2CN1Cc1ccc(Cl)c(Cl)c1	none
Cn1c2ccccc2c(=O)c2ccc(-c3ccc4c(c3)OCO4)cc21	ARFGAP1 inh 37 | ARFGAP1 confirm 90
Cn1ccnc1C(O)c1ccccc1 (centres undefined)	none
O=C(Nc1ccccc1)N1c2ccccc2SC1c1ccco1 (centres undefined)	none
Cc1[nH][nH]c(=O)c1C(c1ccc(-c2ccccc2C(=O)O)o1)c1c(C)[nH][nH]c1=O	none
CCCN(CCC)Cc1cc(=O)oc2ccccc12	none
CC(C)c1nnc(N2C(=O)C(O)=C(C(=O)c3cccs3)C2c2ccccc2)s1 (centres undefined)	DDE Tn7 FP inh 30.5 | DDE Tn7 confirm inactive | DDE Tn7 FP ctr inactive
COc1ccc(CC(NC(C)=O)C(=O)NC2CCN(c3c(Cc4ccccc4)c(C)nc4ncnn34)CC2)c(OC)c1 (centres undefined)	DDE Tn7 FP inh 14.1 | DDE Tn7 confirm inactive | DDE Tn7 FP ctr inactive
C[C@H]1Cn2cnc(C(=O)N3CCN(C(=O)OC(C)(C)C)CC3)c2C(=O)N1	none
Cc1ccc(NC(=O)Cn2c(O)c(N=NC(N)=S)c3ccccc32)cc1	none
CC1CC(C)CN(CCCNS(=O)(=O)c2cc3c(cc2Br)CCN3C(=O)C2CC2)C1 (centres undefined)	none (no result: ASAP1 inh, ARFGAP1 inh)
CCNc1nc(NCc2ccccc2)nc(SCC(=O)Nc2ccccc2)n1	ARFGAP1 inh 27 | ARFGAP1 confirm inactive
Cc1cc(C)nc(NS(=O)(=O)c2ccc(N/C=C\C(=O)c3ccc(Cl)cc3)cc2)n1	DDE Tn7 FP inh 14.3 | DDE Tn7 confirm inactive | DDE Tn7 FP ctr inactive
CCCN(C(=O)COC(=O)COc1c(C)cccc1C)c1c(N)n(Cc2ccccc2)c(=O)[nH]c1=O	DDE Tn7 FP inh 13.8 | DDE Tn7 confirm inactive | DDE Tn7 FP ctr inactive
CCc1c(-c2cccc(OC)c2)ncn1CCc1ccccc1OC	none
COc1cc(C)c(Cl)c(C)c1S(=O)(=O)NCc1ccc2c(c1)OCO2	DDE Tn7 FP inh 16 | DDE Tn7 confirm inactive | DDE Tn7 FP ctr inactive
C=CCOC(=O)c1ccc(N2CCN(c3ccccc3)CC2)nc1	ARFGAP1 inh 40 | ARFGAP1 confirm inactive
C/C(=N\NC(=O)Cn1cnc2ccccc21)c1cccs1	DDE Tn7 FP inh 17 | DDE Tn7 confirm inactive | DDE Tn7 FP ctr inactive
CC(=O)Nc1ccc(NC(=O)[C@@H](NC(=O)c2ccccc2F)C(C)C)cc1	DDE Tn7 FP inh 15 | DDE Tn7 confirm inactive | DDE Tn7 FP ctr inactive
